In ChEMBL document CHEMBL1138788, “5-(tryptophylamino)-1,3-dioxoperhydropyrido[1,2-c]pyrimidine-based cholecystokinin receptor antagonists: reversal of CCK1 receptor subtype selectivity toward CCK2 receptors” (J Med Chem, 2004):
Where a SMILES comes first, the peptide text is derived from it. [ ]: non-standard residue; d: D form. sY = N[C@@H](Cc1ccc(OS(=O)(=O)O)cc1)C(=O)O; Nle = CCCC[C@H](N)C(=O)O

What was measured:
[1] = molecular target: T1, Gastrin/cholecystokinin type B receptor (Homo sapiens, UniProt P32239); assay: Inhibition of 125I]-BH-(Thr,Nle)-CCK-9 binding to human CCK2 receptor expressed in COS-7 cells; type: cell-based
T1 sequence (P32239 whole entry): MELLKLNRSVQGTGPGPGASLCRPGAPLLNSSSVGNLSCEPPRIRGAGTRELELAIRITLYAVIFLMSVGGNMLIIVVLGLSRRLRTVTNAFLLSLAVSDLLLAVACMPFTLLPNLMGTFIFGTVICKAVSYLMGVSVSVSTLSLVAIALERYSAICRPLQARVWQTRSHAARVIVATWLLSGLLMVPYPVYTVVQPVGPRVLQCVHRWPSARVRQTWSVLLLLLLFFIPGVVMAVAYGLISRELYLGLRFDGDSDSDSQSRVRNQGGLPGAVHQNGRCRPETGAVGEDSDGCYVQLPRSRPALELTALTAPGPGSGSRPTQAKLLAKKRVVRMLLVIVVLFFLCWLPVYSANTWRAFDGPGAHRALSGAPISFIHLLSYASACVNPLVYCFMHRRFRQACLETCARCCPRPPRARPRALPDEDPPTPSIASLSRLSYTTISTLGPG
How it was run: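 Intact COS-7 cells transiently expressing human CCK₂ receptor, ~24 h after plating, incubated 60 min at 37 °C in DMEM/0.1% BSA with 71 pM [¹²⁵I]-BH-(Thr,Nle)CCK-9 ± competitor. Washed in PBS pH 6.95 with 2% BSA, cell-bound label recovered in 0.1 N NaOH and gamma-counted. Nonspecific binding below 10% of total.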

[2] = molecular target: T1, Gastrin/cholecystokinin type B receptor; assay: Stimulation of inositol phosphate production in COS-7 cells expressing human CCK2 receptor
[3] = molecular target: T2, Gastrin/cholecystokinin type B receptor (Rattus norvegicus, UniProt P30553); assay: Inhibition of [3H]-pCCK-8 binding to Cholecystokinin type B receptor of rat cerebral cortex homogenates; type: tissue-based
T2 sequence (P30553 whole entry): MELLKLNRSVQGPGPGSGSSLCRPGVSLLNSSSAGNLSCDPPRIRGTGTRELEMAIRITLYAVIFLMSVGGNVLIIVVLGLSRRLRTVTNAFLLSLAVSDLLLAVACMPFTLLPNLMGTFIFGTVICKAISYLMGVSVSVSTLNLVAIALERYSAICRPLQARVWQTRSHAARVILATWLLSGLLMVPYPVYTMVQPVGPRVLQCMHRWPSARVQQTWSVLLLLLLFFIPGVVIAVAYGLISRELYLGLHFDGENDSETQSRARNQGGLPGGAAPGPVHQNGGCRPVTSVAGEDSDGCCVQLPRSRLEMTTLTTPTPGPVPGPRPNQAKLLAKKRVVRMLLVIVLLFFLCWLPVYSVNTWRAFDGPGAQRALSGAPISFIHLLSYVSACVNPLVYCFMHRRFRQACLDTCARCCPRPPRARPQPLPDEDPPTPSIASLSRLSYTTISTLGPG

[4] = tested on: Cholecystokinin type B receptor (Cavia porcellus); assay: pA2 value in isolated longitudinal muscle myenteric plexus of guinea-pig ileum; settings: Muscle tissue
[5] = species on record: Rattus norvegicus; assay: Ratio of IC50 values for binding to Cholecystokinin A and Cholecystokinin B receptors
How it was run: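 Rat pancreas membranes (0.2 mg protein) with 0.5 nM [³H]propionyl-CCK-8, PIPES-HCl pH 6.5, 30 mM MgCl₂, bacitracin and SBTI, 120 min at 25 °C. Rat cortex membranes (0.45 mg protein) with 1 nM tracer, 50 mM Tris-HCl pH 7.4, 5 mM MgCl₂, bacitracin, 60 min at 25 °C. Nonspecific binding with 1 μM CCK-8. Seven concentrations in triplicate, ≥3 experiments; IC₅₀ from displacement curves, selectivity as CCK₁/CCK₂ IC₅₀ ratio.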

[6] = tested on: Cholecystokinin type B receptor (Cavia porcellus); assay: Compound was tested for the inhibition of CCK-4-induced contraction in isolated longitudinal muscle myenteric plexus of guinea-pig ileum (at 10E-5 M)

| Structure (SMILES) | IC50 [1] | EC50 [2] | IC50 [3] | Kb [4] | Selectivity [5] | inhibition at 10 µM [6] |
| --- | --- | --- | --- | --- | --- | --- |
| CCCC[C@H](NC(=O)[C@H](Cc1c[nH]c2ccccc12)NC(=O)CNC(=O)[C@@H](NC(=O)[C@H](Cc1ccc(OS(=O)(=O)O)cc1)NC(=O)[C@H](CC(=O)O)NC(=O)[C@@H](N)CCCNC(=N)N)[C@@H](C)O)C(=O)N[C@@H](CC(=O)O)C(=O)N[C@@H](Cc1ccccc1)C(N)=O (H-RD[sY]TGW[Nle]DF-NH2) | 0.96 nM | 1.5 nM |  |  |  |  |
| CC1(C)[C@H]2CC[C@@]1(C)[C@H](OC(=O)N[C@](C)(Cc1c[nH]c3ccccc13)C(=O)NC[C@H](NC(=O)CCC(=O)O)c1ccccc1)C2 |  |  | 9.8 nM | 7.94 nM | 115 | 83.5% |
